The subject of series [1] is HCT-116. Description: Cytotoxicity against human HCT116 cells after 24 to 96 hrs by MTS assay. Format: functional, cell-based. Summed up:
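HCT116 cells grown as monolayers in DMEM with 12% FBS and antibiotics at 37 °C, 5% CO2. Seeded at 3.5×10³, 7×10³ or 9×10³ cells/well, cultured 18 h, then exposed to 0.58 or 46 µmol/L final for 24, 48 or 96 h at 37 °C. Medium replaced with phenol red-free DMEM, MTS added for 1 h, absorbance read at 490 nm.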

The test system of series [2] is HCT-116. Nature of the series: Cytotoxicity against human HCT116 cells assessed as decrease in survival fraction of cells at 46 uM after 96 hrs by colonogenic assay. Format: functional. In a few lines: (§1)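 HCT116 cells (8.5×10⁴ or 2.1×10⁵) were seeded in 35-mm dishes and held 18 h, then exposed to 0.58 or 46 µM in medium for 24 h or 96 h. Cells were trypsinised and re-seeded drug-free, then grown 9 days at 37 °C. Colonies were fixed in ethanol, stained with crystal violet, and those of ≥50 cells counted. Survival fraction was taken relative to untreated cells; means of 3 or 2 experiments.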

A short description of series [3]: Lipophilicity, log K by RT-HPLC method. Format: physicochemical. Summed up:
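RP-HPLC on a C18 column (5 µm, 4.6 × 250 mm) with photodiode array detection, column at 30 °C and samples at 10 °C. Lipophilicity expressed as capacity factor k and calculated log k.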

Series [4] has as its system HCT-116. Nature of the series: Cytotoxicity against human HCT116 cells assessed as decrease in survival fraction of cells at 0.58 uM after 24 hrs by colonogenic assay. Format: functional. In a few lines: as §1
The test system of series [5] is HCT-116. Nature of the series: Cytotoxicity against human HCT116 cells assessed as decrease in survival fraction of cells at 0.58 uM after 96 hrs by colonogenic assay. Format: functional. In a few lines:
as §1

Series [6] deals with HCT-116. Description: Cytotoxicity against human HCT116 cells assessed as decrease in survival fraction of cells at 46 uM after 24 hrs by colonogenic assay. Format: functional. In a few lines:
as §1

The nature of series [7]: Cytotoxicity against mouse NIH/3T3 cells assessed as viable cells after 72 hrs by MTT assay. Format: cell-based. The settings on record: NIH3T3, 72 h.
The next series deals with SK-N-MC. Nature of the series: Cytotoxicity against human SK-N-MC cells after 72 hrs by MTT assay. Format: functional, cell-based. In a few lines: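 SK-N-MC cells in MEM with 10% FBS, pyruvate, non-essential amino acids, glutamine, antibiotics and fungizone. Seeded 24 h before treatment, then 72 h with varying concentrations. MTT (5 mg/mL stock) added for 2 h at 37 °C, followed by lysis and OD at 570 nm. IC50 derived; triplicate wells, experiments repeated 3–7 times.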

For series [8], the system named is NIH3T3 (Mus musculus). Nature of the series: Cytotoxicity against mouse NIH/3T3 cells assessed as IC50.
The next series concerns L1210. Nature of the series: Antiproliferative activity against mouse L1210 cells. Format: functional, cell-based.
The subject of series [9] is NIH3T3 (Mus musculus). Description: Cytotoxicity against mouse NIH/3T3 cells assessed as IC50. The source holds these as a separate data set.

Each structure is given as a SMILES string. Some results are limits rather than exact numbers.

Consider `CC(=O)NC1=CC(=O)c2cnc(C)nc2C1=O`, for which, in the series with HCT-116 [1], the IC50 came out at 17 µM. Further, the Activity is given as 0 in the series on HCT-116 [2], 1.2 in the series with HCT-116 [4], 0.26 in the series on HCT-116 [5] and 0 with HCT-116 [6]. Moreover, the “log K” value in series [3] is 0.017.

Take `COc1ccccc1/C=C/c1nc2ccccc2c(=O)[nH]1`: the IC50 with HCT-116 [1] worked out at 1.58 µM; in series [7] it was 1.17 µM; in the series with SK-N-MC it was 2.88 µM. In addition, in series [3], the “log K” value was found to be 1.151.

For `CC(=O)N(O)CCCCCNC(=O)CCC(=O)N(O)CCCCCNC(=O)CCC(=O)N(O)CCCCCN` [DEFEROXAMINE], the IC50 with SK-N-MC amounted to 9.89 µM.

As for `O=c1[nH]c(/C=C/c2cccc(Cl)c2)nc2ccccc12`, the “log K” value in series [3] turned out to be 1.506. Besides, the IC50 in the series with SK-N-MC is more than 6.25 µM.

As for `O=c1[nH]c(/C=C/c2ccc(Br)cc2)nc2ccc([N+](=O)[O-])cc12`, the “log K” value in [3] is recorded as 1.675. In the series on SK-N-MC, this molecule registered an IC50 of more than 6.25 µM.

As for `O=Cc1ccc(/C=C/c2nc3ccccc3c(=O)[nH]2)cc1`, in series [3], the “log K” value came out at 1.035. In addition, in the series with SK-N-MC, the IC50 was more than 6.25 µM.

In the case of `Oc1cccc2ccc(/C=C/c3ccc(Cl)cc3)nc12`, the “log K” value in series [3] is listed as 1.539. The same molecule came in with an IC50 in the series with SK-N-MC of 0.7 µM.

In the case of `Cc1nc2ccccc2c(=O)n1C(N)=O`, the figures for the IC50 in the series with HCT-116 [1] and with SK-N-MC were more than 600 µM and more than 6.25 µM, respectively. Moreover, the “log K” value in [3] is listed as 0.553.

Consider `COc1cccc(/C=C/c2nc(Cl)c3ccccc3n2)c1`, for which, in series [3], the “log K” value was 1.183. Also, the IC50 with NIH3T3 (Mus musculus) [8] was more than 100 µM; in the series with SK-N-MC, 5.28 µM.

For the molecule `COc1ccc(/C=C/c2nc(Cl)c3ccccc3n2)cc1`, the “log K” value in series [3] is 1.134. Further, the figures for the IC50 in the series with NIH3T3 (Mus musculus) [8] and in the series on SK-N-MC were more than 100 µM and 4.34 µM, respectively.

Consider `COc1ccc2nc(/C=C/c3ccccc3)[nH]c(=O)c2c1`, for which the IC50 with L1210 came out at 3.59 µM.

As to `COc1ccc(/C=C/c2nc3ccccc3c(=O)[nH]2)cc1`, the IC50 in the series on HCT-116 [1] is more than 46 µM; in the series on NIH3T3 (Mus musculus) [8], more than 100 µM; in the series on SK-N-MC, more than 6.25 µM. The “log K” value in [3] came to 1.135.

In the case of `O=c1[nH]c(/C=C/c2cccc(Br)c2)nc2ccccc12`, the “log K” value in [3] is recorded as 1.59. The IC50 in the series on SK-N-MC is more than 6.25 µM.

In the case of `O=c1[nH]c(/C=C/c2ccccc2)nc2ccccc12`, the IC50 amounted to 2.53 µM with HCT-116 [1], 2.4 µM in [7] and 1.39 µM in the series with SK-N-MC. Also, the “log K” value in [3] is given as 1.115.

Turning to `COc1ccc(/C=C/c2nc(Cl)c3ccccc3n2)c(OC)c1`, the IC50 was determined as 23 µM in the series on HCT-116 [1], 34.1 µM in the series on NIH3T3 (Mus musculus) [8] and 1.75 µM with SK-N-MC. In addition, in series [3], the “log K” value is listed as 1.195.

For `COc1cccc2c1C(=O)c1c(O)c3c(c(O)c1C2=O)C[C@@](O)(C(=O)CO)C[C@@H]3O[C@H]1C[C@H](N)[C@H](O)[C@H](C)O1` [DOXORUBICIN], the concentration for half-maximal inhibition (IC50) in the series with HCT-116 [1] was found to be 5.95 µM; with SK-N-MC, 0.12 µM.

On to `COc1cccc(/C=C/c2nc3ccccc3c(=O)[nH]2)c1`, for which the “log K” value in series [3] is given as 1.184. This molecule displayed an IC50 in the series with SK-N-MC of 5.13 µM.

As to `Cc1nc2ccc([N+](=O)[O-])cc2c(=O)n1C(N)=O`, the IC50 in the series on HCT-116 [1] was more than 92 µM; in the series with SK-N-MC it was more than 6.25 µM. Moreover, the “log K” value in series [3] came to 0.958.

In turn, `CC(=O)C1=CC(=O)c2nc(C)ccc2C1=O` showed an IC50 in the series with HCT-116 [1] of 10.9 µM. Moreover, the Activity with HCT-116 [2] is recorded as 0; in the series with HCT-116 [4], 1.07; with HCT-116 [5] it was 0.21; in the series on HCT-116 [6], 0.04.

Consider `Clc1nc(/C=C/c2ccccc2)nc2ccccc12`, for which the IC50 came to 3.04 µM in series [7] and 4.96 µM with SK-N-MC. In [3], the “log K” value was found to be 1.109.

Consider `O=c1[nH]c(/C=C/c2ccc(Br)cc2)nc2ccccc12`, for which the “log K” value in series [3] was determined as 1.593. For the same molecule, in the series on SK-N-MC, the half-maximal inhibitory concentration (IC50) came to 2.85 µM.

With `COc1ccccc1/C=C/c1nc(Cl)c2ccccc2n1`, the IC50 is 9.4 µM with HCT-116 [1], more than 100 µM with NIH3T3 (Mus musculus) [9], more than 100 µM in the series with NIH3T3 (Mus musculus) [8] and 0.58 µM with SK-N-MC. Further, the Activity stood at 0 in the series on HCT-116 [2], 0.43 in the series on HCT-116 [4], 0 with HCT-116 [5] and 0.03 with HCT-116 [6]. Besides, the “log K” value in series [3] is 1.365.

`O=c1[nH]c(/C=C/c2ccccc2Br)nc2ccccc12`: the IC50 was more than 46 µM in the series on HCT-116 [1] and more than 6.25 µM with SK-N-MC. For the same molecule, in series [3], the “log K” value was determined as 1.483.

The molecule `O=c1[nH]c(/C=C/c2ccc(O)c(O)c2O)nc2ccccc12` showed an IC50 in the series with HCT-116 [1] of more than 46 µM. The “log K” value in [3] was found to be 0.551.

For `COc1ccc(/C=C/c2nc3ccccc3c(=O)[nH]2)c(OC)c1`, the “log K” value in [3] is recorded as 1.198. The molecule also yielded an IC50 in the series on SK-N-MC of more than 6.25 µM.

These data come from ChEMBL document CHEMBL1156162, “Investigating the anti-proliferative activity of styrylazanaphthalenes and azanaphthalenediones” (Bioorg Med Chem, 2010).
